Assay results: ChEMBL document CHEMBL1142406, “2-Heteroarylimino-5-benzylidene-4-thiazolidinones analogues of 2-thiazolylimino-5-benzylidene-4-thiazolidinones with antimicrobial activity: synthesis and structure-activity relationship” (2008)
≈ marks a conversion by molar mass, not a printed value. Calls of active or inactive are those of the source. The rule behind the calls is not given here.

Legend:
Bacillus subtilis = assay: Antimicrobial activity against Bacillus subtilis ATCC 6633 by broth dilution technique; assay type: functional
Method in brief: (§1)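 Broth dilution in Mueller Hinton Broth. Compounds are dissolved in DMSO (never above 1% v/v final) and serially diluted. MIC is the lowest concentration giving complete growth inhibition.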

Staphylococcus aureus [1] = assay: Antimicrobial activity against Staphylococcus aureus ATCC 25923 by broth dilution technique; assay type: functional; method in brief: as §1
Haemophilus influenzae = assay: Antimicrobial activity against Haemophilus influenzae by broth dilution technique; assay type: functional
Method in brief: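 Haemophilus Test Medium broth dilution. Compounds in DMSO are added to final dilutions, with DMSO at most 1% v/v. MIC is the lowest concentration completely inhibiting growth.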

Escherichia coli = assay: Antimicrobial activity against Escherichia coli SPA27 upto 100 ug/ml by broth dilution technique; assay type: functional, organism-based; method in brief: as §1
Candida tropicalis = assay: Antimicrobial activity against Candida tropicalis ATCC 1369 upto 100 ug/ml by broth dilution technique; assay type: functional, organism-based
Method in brief: (§2)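 Fungi are tested by Sabouraud Liquid Medium dilution. Compounds are in DMSO, with DMSO at most 1% v/v final. Inoculum is 1×10³ fungi/mL, incubated 48 h at 30 °C. MIC is the lowest concentration completely inhibiting growth. For MFC, 100 µL of clear mixtures is subcultured into 1 mL fresh medium and read after 48 h at 30 °C.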

Aspergillus niger = assay: Antimicrobial activity against Aspergillus niger ATCC 6275 upto 100 ug/ml by broth dilution technique; assay type: functional, organism-based; method in brief: as §2
Saccharomyces cerevisiae = assay: Antimicrobial activity against Saccharomyces cerevisiae ATCC 9763 upto 100 ug/ml by broth dilution technique; assay type: functional, organism-based; method in brief: as §2
Priestia megaterium = assay: Antimicrobial activity against Bacillus megaterium by broth dilution technique; assay type: functional; method in brief: as §1
Micrococcus luteus = assay: Antimicrobial activity against Sarcina lutea by broth dilution technique; assay type: functional; method in brief: as §1
Staphylococcus aureus [2] = assay: Antimicrobial activity against penicillin-resistant Staphylococcus aureus by broth dilution technique; assay type: functional
Method in brief: (§3)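 Broth dilution in Mueller Hinton Broth with compounds predissolved in DMSO (at most 1% v/v). Final concentrations ranged from 100 to 0.0015, and the inoculum was 5.10⁴ bacteria/mL. Plates were incubated at 37 °C for 24 h. MIC was taken as the lowest concentration giving complete growth inhibition.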

[3] = test system: Staphylococcus epidermidis; assay: Antimicrobial activity against penicillin-resistant Staphylococcus epidermidis by broth dilution technique; assay type: functional; method in brief: as §3
[4] = test system: Staphylococcus haemolyticus; assay: Antimicrobial activity against Staphylococcus haemolyticus by broth dilution technique; assay type: functional; method in brief: as §1
Streptococcus agalactiae = assay: Antimicrobial activity against Streptococcus agalactiae by broth dilution technique; assay type: functional; method in brief: as §1
Enterococcus faecalis = assay: Antimicrobial activity against Streptococcus faecalis by broth dilution technique; assay type: functional; method in brief: as §1
Enterococcus faecium = assay: Antimicrobial activity against Streptococcus faecium by broth dilution technique; assay type: functional; method in brief: as §1
Streptococcus pyogenes = assay: Antimicrobial activity against Streptococcus pyogenes by broth dilution technique; assay type: functional
Method in brief: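 Tryptose Phosphate Broth dilution. Compounds are dissolved in DMSO, with DMSO at most 1% v/v final. MIC is taken as the lowest concentration with complete growth inhibition.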

Bacillus thuringiensis = assay: Antimicrobial activity against Bacillus thuringiensis var. kurstaki BGSC 4D1 by broth dilution technique; assay type: functional; conditions: serovar kurstaki; method in brief: as §1
[5] = test system: Staphylococcus epidermidis; assay: Antimicrobial activity against Staphylococcus epidermidis ATCC 12228 by broth dilution technique

| Structure (SMILES) | MIC (Bacillus subtilis) [µg/mL] | MIC (Staphylococcus aureus [1]) [µg/mL] | MIC (Haemophilus influenzae) [µg/mL] | Activity (Escherichia coli) | Activity (Candida tropicalis) | Activity (Aspergillus niger) | Activity (Saccharomyces cerevisiae) | MIC (Priestia megaterium) [µg/mL] | MIC (Micrococcus luteus) [µg/mL] | MIC (Staphylococcus aureus [2]) [µg/mL] | MIC [3] [µg/mL] | MIC [4] [µg/mL] | MIC (Streptococcus agalactiae) [µg/mL] | MIC (Enterococcus faecalis) [µg/mL] | MIC (Enterococcus faecium) [µg/mL] | MIC (Streptococcus pyogenes) [µg/mL] | MIC (Bacillus thuringiensis) [µg/mL] | MIC [5] [µg/mL] |
| --- | --- | --- | --- | --- | --- | --- | --- | --- | --- | --- | --- | --- | --- | --- | --- | --- | --- | --- |
| O=C1N/C(=N/c2nsc3ccccc23)S/C1=C\c1ccccc1Cl | > 100 | > 100 | > 100 | inactive | inactive | inactive | inactive | – | – | – | – | – | – | – | – | – | – | – |
| CC1(C)S[C@@H]2[C@H](NC(=O)[C@H](N)c3ccccc3)C(=O)N2[C@H]1C(=O)O [AMPICILLIN] | 0.007 (≈ 0.02 µM) | 0.07 (≈ 0.2 µM) | 0.07 (≈ 0.2 µM) | inactive | inactive | inactive | inactive | 0.07 (≈ 0.2 µM) | 0.0015 (≈ 0.00429 µM) | 25 (≈ 71.5 µM) | 25 (≈ 71.5 µM) | 0.03 (≈ 0.0859 µM) | 0.03 (≈ 0.0859 µM) | 0.7 (≈ 2 µM) | 100 (≈ 286 µM) | 0.007 (≈ 0.02 µM) | 50 (≈ 143 µM) | 3 (≈ 8.59 µM) |
| COc1cc(/C=C2\S/C(=N\c3nsc4ccccc34)NC2=O)ccc1O | > 100 | > 100 | > 100 | inactive | inactive | inactive | inactive | – | – | – | – | – | – | – | – | – | – | – |
| O=C1N/C(=N\c2nccs2)S/C1=C\c1ccccc1 | 0.7 (≈ 2.44 µM) | 3 (≈ 10.4 µM) | 0.7 (≈ 2.44 µM) | inactive | inactive | inactive | inactive | 0.7 (≈ 2.44 µM) | 3 (≈ 10.4 µM) | 25 (≈ 87 µM) | 50 (≈ 174 µM) | 6 (≈ 20.9 µM) | 3 (≈ 10.4 µM) | 25 (≈ 87 µM) | 25 (≈ 87 µM) | > 100 | 3 (≈ 10.4 µM) | 6 (≈ 20.9 µM) |
| O=C1N/C(=N/c2nsc3ccccc23)S/C1=C\c1ccc(Cl)cc1 | 3 (≈ 8.07 µM) | > 100 | > 100 | inactive | inactive | inactive | inactive | 0.7 (≈ 1.88 µM) | > 100 | > 100 | > 100 | > 100 | 50 (≈ 134 µM) | > 100 | > 100 | > 100 | 6 (≈ 16.1 µM) | > 100 |
| O=C1N/C(=N/c2nsc3ccccc23)S/C1=C\c1ccccc1 | > 100 | > 100 | > 100 | inactive | inactive | inactive | inactive | – | – | – | – | – | – | – | – | – | – | – |
| O=C1N/C(=N\c2nccs2)S/C1=C\c1cccc(Cl)c1 | 0.3 (≈ 0.932 µM) | 1.5 (≈ 4.66 µM) | 0.3 (≈ 0.932 µM) | inactive | inactive | inactive | inactive | 0.15 (≈ 0.466 µM) | 1.5 (≈ 4.66 µM) | 0.7 (≈ 2.18 µM) | 1.5 (≈ 4.66 µM) | 3 (≈ 9.32 µM) | 1.5 (≈ 4.66 µM) | 50 (≈ 155 µM) | 3 (≈ 9.32 µM) | 12 (≈ 37.3 µM) | 1.5 (≈ 4.66 µM) | 1.5 (≈ 4.66 µM) |
| O=C1CSC(Nc2nccs2)=N1 | 50 (≈ 251 µM) | > 100 | 1.5 (≈ 7.53 µM) | inactive | inactive | inactive | inactive | – | – | – | – | – | – | – | – | – | – | – |
| COc1ccc(/C=C2\S/C(=N/c3nccs3)NC2=O)cc1 | 1.5 (≈ 4.73 µM) | 12 (≈ 37.8 µM) | 0.3 (≈ 0.945 µM) | inactive | inactive | inactive | inactive | 1.5 (≈ 4.73 µM) | 6 (≈ 18.9 µM) | 3 (≈ 9.45 µM) | 12 (≈ 37.8 µM) | 12 (≈ 37.8 µM) | 3 (≈ 9.45 µM) | > 100 | > 100 | 12 (≈ 37.8 µM) | 3 (≈ 9.45 µM) | 6 (≈ 18.9 µM) |
| O=C1N/C(=N\c2nc3ccccc3s2)S/C1=C\c1ccccc1Cl | 12 (≈ 32.3 µM) | 12 (≈ 32.3 µM) | > 100 | inactive | inactive | inactive | inactive | 12 (≈ 32.3 µM) | 12 (≈ 32.3 µM) | 12 (≈ 32.3 µM) | 25 (≈ 67.2 µM) | > 100 | > 100 | > 100 | > 100 | 25 (≈ 67.2 µM) | 12 (≈ 32.3 µM) | 12 (≈ 32.3 µM) |
| O=C1N/C(=N/c2nsc3ccccc23)S/C1=C\c1ccccc1[N+](=O)[O-] | > 100 | 3 (≈ 7.84 µM) | 1.5 (≈ 3.92 µM) | inactive | inactive | inactive | inactive | > 100 | > 100 | 50 (≈ 131 µM) | > 100 | > 100 | > 100 | 100 (≈ 261 µM) | > 100 | > 100 | 3 (≈ 7.84 µM) | > 100 |
| O=C1N/C(=N/c2nsc3ccccc23)S/C1=C\c1cccc([N+](=O)[O-])c1 | > 100 | > 100 | 3 (≈ 7.84 µM) | inactive | inactive | inactive | inactive | 0.7 (≈ 1.83 µM) | > 100 | > 100 | > 100 | > 100 | > 100 | > 100 | > 100 | > 100 | 1.5 (≈ 3.92 µM) | > 100 |
| O=C1N/C(=N\c2nc3ccccc3s2)S/C1=C\c1ccc(Cl)cc1 | 12 (≈ 32.3 µM) | > 100 | > 100 | inactive | inactive | inactive | inactive | 12 (≈ 32.3 µM) | 12 (≈ 32.3 µM) | > 100 | 12 (≈ 32.3 µM) | 100 (≈ 269 µM) | > 100 | 100 (≈ 269 µM) | > 100 | > 100 | 6 (≈ 16.1 µM) | 12 (≈ 32.3 µM) |
| COc1ccc(/C=C2\S/C(=N\c3nsc4ccccc34)NC2=O)cc1 | > 100 | > 100 | > 100 | inactive | inactive | inactive | inactive | – | – | – | – | – | – | – | – | – | – | – |
| O=C1N/C(=N\c2nccs2)S/C1=C\c1ccc([N+](=O)[O-])cc1 | 1.5 (≈ 4.51 µM) | 3 (≈ 9.03 µM) | 0.3 (≈ 0.903 µM) | inactive | inactive | inactive | inactive | 0.7 (≈ 2.11 µM) | 3 (≈ 9.03 µM) | 1.5 (≈ 4.51 µM) | 6 (≈ 18.1 µM) | 6 (≈ 18.1 µM) | 1.5 (≈ 4.51 µM) | > 100 | > 100 | > 100 | 1.5 (≈ 4.51 µM) | 6 (≈ 18.1 µM) |
| O=C1N/C(=N\c2nc3ccccc3s2)S/C1=C\c1ccccc1[N+](=O)[O-] | > 100 | > 100 | > 100 | inactive | inactive | inactive | inactive | – | – | – | – | – | – | – | – | – | – | – |
